Calls of active or inactive are those of the source. The rule behind the calls is not given here.
Key:
[1] = target: T1, Amyloid-beta precursor protein (Homo sapiens, UniProt P05067); assay: Inhibition of amyloid beta (1 to 42) aggregation (unknown origin) at 5 uM by ThT-based fluorescence assay
[2] = target: T2, Acetylcholinesterase (Homo sapiens, UniProt P22303); assay: Inhibition of human acetylcholine esterase-induced amyloid beta (1 to 40) aggregation by ThT-based fluorescence assay
[3] = target: T2, Acetylcholinesterase; assay: Inhibition of human acetylcholine esterase-induced amyloid beta (1 to 40) aggregation at 100 uM by ThT-based fluorescence assay
[4] = target: T1, Amyloid-beta precursor protein; assay: Inhibition of amyloid beta (1 to 42) aggregation (unknown origin) after 24 hrs by ThT-based fluorescence assay
[5] = species: Homo sapiens; assay: Selectivity ratio of Ki for human acetylcholine esterase to Ki for human butyrylcholine esterase
[6] = target: Cholinesterase (Homo sapiens, UniProt P06276); assay: Inhibition of human butyrylcholine esterase
[7] = target: T2, Acetylcholinesterase; assay: Inhibition of human acetylcholine esterase
[8] = target: T1, Amyloid-beta precursor protein; assay: Inhibition of amyloid beta (1 to 42) oligomerization (unknown origin) assessed as depletion of higher molecular weight oligomers formation at 200 to 500 uM by capillary electrophoresis method; conditions: TDE = time-dependent effect
[9] = target: T1, Amyloid-beta precursor protein; assay: Inhibition of amyloid beta (1 to 42) oligomerization (unknown origin) assessed as stable smaller oligomer formation at 500 uM after 24 hrs by capillary electrophoresis method
[10] = target: T1, Amyloid-beta precursor protein; assay: Inhibition of amyloid beta (1 to 42) oligomerization (unknown origin) assessed as inhibition of toxic aggregate formation at 500 uM after 24 hrs by capillary electrophoresis method
[11] = target: T1, Amyloid-beta precursor protein; assay: Inhibition of amyloid beta (1 to 42) oligomerization (unknown origin) assessed as amorphous aggregates formation at 50 to 500 uM by transmission electron microscopy
Procedure, shortened: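 Aβ1-42 samples were imaged by transmission electron microscopy with 50 µM test compound added, n = 2.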

[12] = target: T1, Amyloid-beta precursor protein; assay: Inhibition of amyloid beta (1 to 42) oligomerization (unknown origin) assessed as disaggregation of toxic oligomers and precipitation at 200 to 500 uM by transmission electron microscopy relative to control
[13] = target: T1, Amyloid-beta precursor protein; assay: Inhibition of amyloid beta (1 to 42) oligomerization (unknown origin) assessed as oligomer stabilization at 200 uM after 2 days by capillary electrophoresis method
[14] = target: T1, Amyloid-beta precursor protein; assay: Inhibition of amyloid beta (1 to 42) oligomerization (unknown origin) assessed as oligomer stabilization at 200 uM after 6 hrs by capillary electrophoresis method
[15] = target: T1, Amyloid-beta precursor protein; assay: Inhibition of amyloid beta (1 to 42) oligomerization (unknown origin) assessed as oligomer stabilization at 200 uM measured immediately by capillary electrophoresis method
[16] = target: T1, Amyloid-beta precursor protein; assay: Inhibition of amyloid beta (1 to 42) oligomerization (unknown origin) assessed as depletion of higher molecular weight oligomers after 6 hrs to 2 days by capillary electrophoresis method

T1 sequence (P05067 whole entry): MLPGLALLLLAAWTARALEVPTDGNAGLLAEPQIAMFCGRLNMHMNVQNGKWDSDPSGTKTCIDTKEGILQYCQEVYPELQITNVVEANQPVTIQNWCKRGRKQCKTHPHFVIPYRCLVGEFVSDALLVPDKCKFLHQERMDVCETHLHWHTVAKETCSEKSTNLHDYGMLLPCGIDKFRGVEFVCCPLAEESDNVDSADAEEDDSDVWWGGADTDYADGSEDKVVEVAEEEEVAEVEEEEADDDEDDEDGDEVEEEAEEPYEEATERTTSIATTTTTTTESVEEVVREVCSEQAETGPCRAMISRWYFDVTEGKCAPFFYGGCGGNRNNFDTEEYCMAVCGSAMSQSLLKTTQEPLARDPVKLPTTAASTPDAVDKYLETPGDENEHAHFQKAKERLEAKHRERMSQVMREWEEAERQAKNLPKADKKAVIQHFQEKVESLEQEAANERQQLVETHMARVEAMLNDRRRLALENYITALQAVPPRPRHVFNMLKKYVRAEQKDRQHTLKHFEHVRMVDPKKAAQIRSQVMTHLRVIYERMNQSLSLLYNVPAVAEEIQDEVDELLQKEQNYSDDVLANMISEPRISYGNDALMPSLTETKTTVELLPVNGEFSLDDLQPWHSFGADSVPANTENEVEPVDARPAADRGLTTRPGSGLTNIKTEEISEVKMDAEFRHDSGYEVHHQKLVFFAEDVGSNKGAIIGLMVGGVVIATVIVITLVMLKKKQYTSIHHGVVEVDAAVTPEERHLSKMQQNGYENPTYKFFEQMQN
T2 sequence (P22303 whole entry): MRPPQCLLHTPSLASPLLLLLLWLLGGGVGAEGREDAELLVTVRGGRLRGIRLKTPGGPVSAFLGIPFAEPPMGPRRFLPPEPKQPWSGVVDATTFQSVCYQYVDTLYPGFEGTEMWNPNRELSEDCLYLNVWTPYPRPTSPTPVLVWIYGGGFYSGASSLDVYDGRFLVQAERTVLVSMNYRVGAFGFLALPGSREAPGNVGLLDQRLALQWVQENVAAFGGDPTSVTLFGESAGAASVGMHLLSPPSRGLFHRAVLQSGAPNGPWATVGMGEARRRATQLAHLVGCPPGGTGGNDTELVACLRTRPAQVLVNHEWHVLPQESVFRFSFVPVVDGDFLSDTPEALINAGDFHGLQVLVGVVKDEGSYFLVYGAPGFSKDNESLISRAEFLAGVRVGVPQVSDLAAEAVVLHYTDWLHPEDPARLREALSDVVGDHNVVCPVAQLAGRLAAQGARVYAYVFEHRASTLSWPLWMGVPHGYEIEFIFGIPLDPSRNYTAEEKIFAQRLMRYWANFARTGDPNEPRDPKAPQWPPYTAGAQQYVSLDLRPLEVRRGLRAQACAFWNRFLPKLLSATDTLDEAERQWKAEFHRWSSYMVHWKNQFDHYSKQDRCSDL
Sequence of Cholinesterase (P06276 whole entry): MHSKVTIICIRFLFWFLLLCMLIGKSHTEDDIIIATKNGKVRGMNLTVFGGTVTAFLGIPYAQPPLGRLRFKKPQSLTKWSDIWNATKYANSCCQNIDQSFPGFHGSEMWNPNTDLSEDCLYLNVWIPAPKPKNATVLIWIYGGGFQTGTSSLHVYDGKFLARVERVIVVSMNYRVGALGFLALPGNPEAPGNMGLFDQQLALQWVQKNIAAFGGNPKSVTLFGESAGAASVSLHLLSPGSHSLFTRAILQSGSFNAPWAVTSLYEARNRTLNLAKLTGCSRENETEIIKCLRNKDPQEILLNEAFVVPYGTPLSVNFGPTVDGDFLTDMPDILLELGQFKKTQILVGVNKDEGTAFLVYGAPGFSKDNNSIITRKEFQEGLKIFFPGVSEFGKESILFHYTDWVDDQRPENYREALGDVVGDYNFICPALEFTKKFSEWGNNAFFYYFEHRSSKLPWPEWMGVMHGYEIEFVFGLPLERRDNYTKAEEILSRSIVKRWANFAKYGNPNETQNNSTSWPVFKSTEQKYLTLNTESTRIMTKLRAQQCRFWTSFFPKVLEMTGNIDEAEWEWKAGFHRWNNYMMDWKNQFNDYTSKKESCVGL

Row | SMILES | inhibition [1] | inhibition [3] | Ratio Ki [5] | Ki [6] | Ki [7] | also measured
1 | c1ccc2c(NCCCCCCCNc3c4c(nc5ccccc35)CCCC4)c3c(nc2c1)CCCC3 | 8.4% |  |  |  |  | 
2 | CN(CCCCNc1c2c(nc3c(NC(=O)CNC(=O)CC[C@H](NC(=O)CNC(=O)OCc4ccccc4)C(=O)N[C@@H](Cc4ccccc4)C(=O)OCc4ccccc4)cccc13)CCCC2)CCCNc1c2c(nc3ccccc13)CCCC2 |  | 42% | 0.07 | 21.3 nM | 1.48 nM | IC50 [2]: 113000 nM; IC50 [4]: 51000 nM
3 | Nc1cccc2c(NCCCCCCCCNc3c4c(nc5ccccc35)CCCC4)c3c(nc12)CCCC3 |  |  | 0.028 | 8.26 nM | 0.23 nM | 
4 | CN(CCCCNc1c2c(nc3ccccc13)CCCC2)CCCNc1c2c(nc3c(NC(=O)CNC(=O)CC[C@H](NC(=O)CNC(=O)OCc4ccccc4)C(=O)N[C@@H](Cc4ccccc4)C(=O)OCc4ccccc4)cccc13)CCCC2 |  | 42% | 0.081 | 61.8 nM | 5.02 nM | 
5 | O=[N+]([O-])c1cccc2c(NCCCCCCCCNc3c4c(nc5ccccc35)CCCC4)c3c(nc12)CCCC3 |  |  | 13 | 0.06 nM | 0.78 nM | 
6 | O=C(CC[C@H](NC(=O)CNC(=O)OCc1ccccc1)C(=O)N[C@@H](Cc1ccccc1)C(=O)OCc1ccccc1)NCC(=O)Nc1cccc2c(NCCCCCCCCNc3c4c(nc5ccccc35)CCCC4)c3c(nc12)CCCC3 | 81% | 26% | 0.038 | 40.9 nM | 1.92 nM | inhibition [8]: tde; inhibition [9]: Active; inhibition [10]: Active; inhibition [11]: Active; inhibition [12]: Active; inhibition [13]: Active; inhibition [14]: 87.2%; inhibition [15]: 82.5%; inhibition [16]: Dose-dependent effect

Source: ChEMBL document CHEMBL3098022, “Multifunctional cholinesterase and amyloid Beta fibrillization modulators. Synthesis and biological investigation” (ACS Med Chem Lett, 2013)
